Results taken from ChEMBL document CHEMBL1649313, “T-2307 shows efficacy in a murine model of Candida glabrata infection despite in vitro trailing growth phenomena” (2010).
Activity calls are given as the source filed them. No cut-off for these calls is given here. *1 amine or outer side, *2 acyl side, *3 side chain or, on linkers, in order; H or OH if unused. Where a SMILES comes first, the peptide text is derived from it. Bridges are numbered along the chain shown (N, C = ends). [ ]: non-standard residue; d: D form. The star is where a group is joined. hTyr(3S-OH,4S-OH,3'-OSO3H) = N[C@H](C(=O)O)[C@H](O)[C@@H](O)c1ccc(O)c(OS(=O)(=O)O)c1; Orn(4R-OH,5R-OH) = O=C([C@H](C[C@@H](O)[C@@H](O)N[*:3])N[*:1])[*:2]; Pro(3S-OH,4S-Me) = C[C@H]1CN[C@H](C(=O)O)[C@H]1O; X1 = CCCCCOc1ccc(-c2cc(-c3ccc(C(=O)*)cc3)no2)cc1; Gln(3R-OH) = NC(=O)C[C@@H](O)[C@H](N)C(=O)O; Hyp = O=C(O)[C@@H]1C[C@@H](O)CN1

Tests used:
[1] = test system: Nakaseomyces glabratus; assay: Antifungal activity against Candida glabrata ATCC 90030 after 48 hrs by broth microdilution method in presence of 2% glucose; assay type: functional; details: ATCC 90030, 48 h
Summary of the method: (§1)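 CLSI M27-A3 broth microdilution in RPMI 1640 (pH 7.0, 0.165 M MOPS) with glucose at 2%, 0.2%, 0.1%, 0.05% or 0.02%, or with 0.2% glycerol in place of glucose. Inoculum from 24-h SDA culture at 35°C, final 1 × 10^3 cells/ml. Incubated 48 h. MIC is the lowest concentration giving a prominent turbidity drop; OD600 also read against the growth control.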

[2] = test system: Nakaseomyces glabratus; assay: Antifungal activity against Candida glabrata ATCC 90030 assessed as growth inhibition at 0.0039 to 0.125 ug/ml after 24 hrs; assay type: functional, organism-based
Summary of the method: (§2)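 Inhibition curve in CLSI M27-A3 microdilution: RPMI 1640 with 0.2% glucose, MOPS-buffered to pH 7.0, final inoculum 1 × 10^3 cells/ml. OD600 was read on a microplate spectrophotometer at 24 h and 48 h. Percent inhibition was calculated relative to the growth-control well.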

[3] = test system: Nakaseomyces glabratus; assay: Antifungal activity against Candida glabrata ATCC 90030 after 48 hrs by broth microdilution method in presence of 0.05% glucose; assay type: functional; details: ATCC 90030, 48 h; summary of the method: as §1
[4] = test system: Nakaseomyces glabratus; assay: Antifungal activity against Candida glabrata ATCC 90030 after 48 hrs by broth microdilution method in presence of 0.1% glucose; assay type: functional; details: ATCC 90030, 48 h; summary of the method: as §1
[5] = test system: Nakaseomyces glabratus; assay: Antifungal activity against Candida glabrata ATCC 90030 infected in ICR mouse assessed as fungal load in kidney at 0.1 mg/kg/day, sc for 8 days measured on day 8; assay type: functional; details: route subcutaneous
Summary of the method: (§3)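 Four-week-old male SPF ICR mice (n=5/group) were made neutropenic with cyclophosphamide 200 mg/kg ip on day −3 and 100 mg/kg on day +1. They were infected iv (tail vein) with 7.68 × 10^6 CFU/mouse in saline. Dosing was sc once daily for 8 days from 2 h post-infection; controls got saline. Day-8 kidney homogenates were plated on SDA with 0.1 mg/ml imipenem, 35°C, 5 days. Result is log CFU/kidneys, Dunnett test versus control.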

[6] = test system: Nakaseomyces glabratus; assay: Antifungal activity against Candida glabrata ATCC 90030 infected in ICR mouse assessed as fungal load in kidney at 0.025 mg/kg/day, sc for 8 days measured on day 8; assay type: functional; details: route subcutaneous; summary of the method: as §3
[7] = test system: Nakaseomyces glabratus; assay: Antifungal activity against Candida glabrata ATCC 90030 after 48 hrs by broth microdilution method in presence of 0.2% glycerol; assay type: functional; details: ATCC 90030, 48 h; summary of the method: as §1
[8] = test system: Nakaseomyces glabratus; assay: Antifungal activity against Candida glabrata ATCC 90030 assessed as growth inhibition at 0.0039 to 0.125 ug/ml after 48 hrs; assay type: functional, organism-based; summary of the method: as §2
[9] = test system: Nakaseomyces glabratus; assay: Antifungal activity against Candida glabrata ATCC 90030 after 48 hrs by broth microdilution method in presence of 0.2% glucose; assay type: functional; details: ATCC 90030, 48 h; summary of the method: as §1
[10] = test system: Nakaseomyces glabratus; assay: Antifungal activity against Candida glabrata ATCC 90030 infected in ICR mouse assessed as fungal load in kidney at 0.05 mg/kg/day, sc for 8 days measured on day 8; assay type: functional; details: route subcutaneous; summary of the method: as §3
[11] = test system: Nakaseomyces glabratus; assay: Antifungal activity against Candida glabrata ATCC 90030 after 48 hrs by broth microdilution method in presence of 0.02% glucose; assay type: functional; details: ATCC 90030, 48 h; summary of the method: as §1
[12] = test system: Nakaseomyces glabratus; assay: Antifungal activity against Candida glabrata ATCC 90030 infected in ICR mouse assessed as fungal load in kidney at 0.5 mg/kg/day, sc for 8 days measured on day 8; details: route subcutaneous
[13] = test system: Nakaseomyces glabratus; assay: Antifungal activity against Candida glabrata ATCC 90030 infected in ICR mouse assessed as fungal load in kidney at 0.25 mg/kg/day, sc for 8 days measured on day 8; details: route subcutaneous
[14] = test system: Nakaseomyces glabratus; assay: Antifungal activity against Candida glabrata ATCC 90030 infected in ICR mouse assessed as fungal load in kidney at 0.125 mg/kg/day, sc for 8 days measured on day 8; details: route subcutaneous
[15] = test system: Nakaseomyces glabratus; assay: Antifungal activity against Candida glabrata ATCC 90030 infected in ICR mouse assessed as fungal load in kidney at 5 mg/kg/day, sc for 8 days measured on day 8; assay type: functional; details: route subcutaneous
Summary of the method: (§4)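 Four-week-old male SPF ICR mice made neutropenic with cyclophosphamide ip, 200 mg/kg on day −3 and 100 mg/kg on day +1. Infected iv by tail vein with 7.68 × 10^6 CFU from an overnight SDA culture in saline. Dosed sc once daily for 8 days starting 2 h post-infection, 5 mice per group, saline controls. Kidneys harvested on day 8, homogenates plated on SDA with imipenem, 5 days at 35°C, log CFU counted, Dunnett test.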

[16] = test system: Nakaseomyces glabratus; assay: Antifungal activity against Candida glabrata ATCC 90030 infected in ICR mouse assessed as fungal load in kidney at 10 mg/kg/day, sc for 8 days measured on […]; assay type: functional; details: route subcutaneous
[17] = test system: Nakaseomyces glabratus; assay: Antifungal activity against Candida glabrata ATCC 90030 after 48 hrs by Almar blue assay in presence of 0.2% glucosel; details: ATCC 90030, 48 h
[18] = test system: Nakaseomyces glabratus; assay: Antifungal activity against Candida glabrata ATCC 90030 infected in ICR mouse assessed as fungal load in kidney at 2.5 mg/kg/day, sc for 8 days measured on day 8; assay type: functional; details: route subcutaneous; summary of the method: as §4
[19] = test system: Nakaseomyces glabratus; assay: Antifungal activity against Candida glabrata ATCC 90030 after 24 hrs by broth microdilution method in presence of 0.2% glucose; assay type: functional; details: ATCC 90030, 24 h
[20] = test system: Nakaseomyces glabratus; assay: Antifungal activity against Candida glabrata ATCC 90030 after 24 hrs by Almar blue assay in presence of 0.2% glucose; details: ATCC 90030, 24 h
[21] = test system: Nakaseomyces glabratus; assay: Antifungal activity against Candida glabrata ATCC 90030 after 24 hrs by broth microdilution method in presence of 2% glucose; assay type: functional; details: ATCC 90030, 24 h
[22] = test system: Nakaseomyces glabratus; assay: Antifungal activity against Candida glabrata ATCC 90030 after 24 hrs by broth microdilution method in presence of 0.1% glucose; assay type: functional; details: ATCC 90030, 24 h
[23] = test system: Nakaseomyces glabratus; assay: Antifungal activity against Candida glabrata ATCC 90030 after 24 hrs by broth microdilution method in presence of 0.02% glucose; assay type: functional; details: ATCC 90030, 24 h
[24] = test system: Nakaseomyces glabratus; assay: Antifungal activity against Candida glabrata ATCC 90030 after 24 hrs by broth microdilution method in presence of 0.05% glucose; assay type: functional; details: ATCC 90030, 24 h

Structure (SMILES) | MIC [1] [mg/L] | MIC [3] [mg/L] | MIC [4] [mg/L] | MIC [7] [mg/L] | MIC [9] [mg/L] | MIC [11] [mg/L] | log10cfu [12] | log10cfu [13] | log10cfu [14] | MIC [17] [mg/L] | further results
N=C(N)c1ccc(OCCCC2CCN(CCCOc3ccc(C(=N)N)cc3)CC2)cc1 | > 0.125 | 0.001 | 0.0039 | 0.0005 | 0.0039 | 0.001 | – | – | – | – | Activity [2]: Active; log10cfu [5]: 3.86; log10cfu [6]: 4.3; Activity [8]: Active; log10cfu [10]: 4
C[C@@H]1[C@H](O)[C@@H](C)/C=C/C=C/C=C/C=C/C=C/C=C/C=C/[C@H](O[C@@H]2O[C@H](C)[C@@H](O)[C@H](N)[C@@H]2O)C[C@@H]2O[C@](O)(C[C@@H](O)C[C@@H](O)[C@H](O)CC[C@@H](O)C[C@@H](O)CC(=O)O[C@H]1C)C[C@H](O)[C@H]2C(=O)O [AMPHOTERICIN B] | 2 | 2 | 2 | 1 | 2 | 2 | 2.93 | 4.53 | 4.61 | – | –
OC(Cn1cncn1)(Cn1cncn1)c1ccc(F)cc1F [FLUCONAZOLE] | 16 | 8 | 8 | 4 | 8 | 4 | – | – | – | 16 | log10cfu [15]: 5.33; log10cfu [16]: 4.62; log10cfu [18]: 4.96
CCCCCOc1ccc(-c2cc(-c3ccc(C(=O)N[C@H]4C[C@@H](O)[C@@H](O)NC(=O)[C@@H]5[C@@H](O)[C@@H](C)CN5C(=O)[C@H]([C@H](O)CC(N)=O)NC(=O)[C@H]([C@H](O)[C@@H](O)c5ccc(O)c(OS(=O)(=O)O)c5)NC(=O)[C@@H]5C[C@@H](O)CN5C(=O)[C@H]([C@@H](C)O)NC4=O)cc3)no2)cc1 [MICAFUNGIN] (X1-[Orn(4R-OH,5R-OH)]T[Hyp][hTyr(3S-OH,4S-OH,3'-OSO3H)][Gln(3R-OH)][Pro(3S-OH,4S-Me)]; lactam 1-C) | – | – | – | 0.125 | – | – | 3.59 | 5.21 | 5.13 | 0.0625 | MIC [19]: 0.0625 mg/L; MIC [20]: 0.0625 mg/L; MIC [21]: 0.0625 mg/L; MIC [22]: 0.0625 mg/L; MIC [23]: 0.125 mg/L; MIC [24]: 0.0625 mg/L
